For 21 molecules, CC50, EC50 and selectivity ratio results are on record in ChEMBL document CHEMBL1153019, “Lignans with anti-HIV activity from Schisandra propinqua var. sinensis” (J Nat Prod, 2009).

pEC50: −log10 of the molar value.

The nature of series [1]: Cytotoxicity against human C8166 cells by MTT assay. Format: cell-based. The method, boiled down: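 MTT read-out of C8166 cell viability, run in parallel with the anti-HIV-1 cytopathic-effect assay. AZT served as positive control, and CC50 was derived.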
For orientation: Tetrazolium dyes change colour on reduction, which living cells bring about.

The subject of series [2] is Human immunodeficiency virus 1. The series is described as follows: Antiviral activity against HIV1 3B in human C8166 cells assessed as inhibition of virus-induced cytopathogenicity. The format is functional, organism-based. The following applies: Human immunodeficiency virus 1, 3B. In outline:
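HIV-1 cytopathic-effect inhibition in C8166 cells, run in parallel with the cytotoxicity test. AZT served as positive control, and EC50 was the read-out.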
For orientation: Protection from cytopathic effect is a common read-out in antiviral testing.

Series [3] is described as follows: Selectivity index, ratio of CC50 for human C8166 cells to EC50 for HIV1 3B. The following applies: read-out: Ratio CC50/EC50. The format is toxicity, cell-based.

For orientation: CC50 means the concentration that lowers cell viability or growth by half. A lower CC50 goes with greater toxicity to the cells. The pEC50 is the EC50 on a negative log10 scale, so that one unit is a factor of ten. `COc1cc2c(c(OC)c1OC)-c1c(cc3c(c1OC)OCO3)[C@H](OC(=O)c1ccccc1)[C@H](C)[C@](C)(O)[C@H]2OC(=O)c1ccccc1` had a CC50 in series [1] above 200 µM. Further, the pEC50 in series [2] was 4.64. In series [3], the selectivity ratio is above 8.7.

Regarding `COc1cc2c(c(OC)c1OC)-c1c(cc3c(c1OC)OCO3)[C@H](OC(=O)c1ccccc1)[C@H](C)[C@](C)(O)[C@H]2OC(=O)/C=C/c1ccccc1`, in series [1], the CC50 is above 200 µM. Besides, the pEC50 in series [2] is 4.29. In addition, in series [3], the selectivity ratio was above 3.9.

In series [1], `COc1cc(C[C@@H](C)[C@@H](C)Cc2ccc(OC)c(OC)c2)ccc1O` showed a 50% cytotoxic concentration (CC50) of 17.2 µM. In addition, the negative-log EC50 (pEC50) in series [2] is 5.54. Also, the selectivity ratio in series [3] amounted to 5.8.

Turning to `C/C=C(\C)C(=O)O[C@H]1c2cc(OC)c(OC)c(OC)c2-c2c(cc3c(c2OC)OCO3)[C@H](OC(=O)c2ccccc2)[C@H](C)[C@H]1C`, it took 78.2 µM to reach half-maximal cytotoxicity in series [1] (CC50). The pEC50 in series [2] was 4.81. The selectivity ratio in series [3] is 5.1.

`C/C=C(\C)C(=O)O[C@H]1c2cc(OC)c(OC)c(OC)c2-c2c(cc3c(c2OC)OCO3)[C@H](OC(=O)/C=C/c2ccccc2)[C@H](C)[C@]1(C)O` came in with a CC50 in series [1] above 200 µM. In addition, the pEC50 in series [2] was 5.10. The selectivity ratio in series [3] is above 25.2.

`COc1ccc([C@@H]2O[C@H](c3ccc4c(c3)OCO4)[C@@H](C)[C@@H]2C)cc1O` yielded a CC50 in series [1] of 19.9 µM. Moreover, the negative-log EC50 (pEC50) in series [2] is 5.17. Further, the selectivity ratio in series [3] is 2.9.

In series [1], `COc1ccc([C@H]2O[C@H](c3ccc4c(c3)OCO4)[C@@H](C)[C@H]2C)cc1OC` had a CC50 of 104 µM. Further, in series [2], the pEC50 was 4.81. In addition, the selectivity ratio in series [3] was found to be 6.7.

`CCCCCC(=O)O[C@H]1c2cc3c(c(OC)c2-c2c(cc(OC)c(OC)c2OC)[C@H](OC(=O)c2ccccc2)[C@@](C)(O)[C@H]1C)OCO3` displayed a CC50 in series [1] of 119 µM. Further, in series [2], the pEC50 was 4.54. Also, in series [3], the selectivity ratio stood at 4.1.

For the molecule `COc1cc2c(c(OC)c1OC)-c1c(cc3c(c1OC)OCO3)C(=O)[C@@H](C)[C@@H](C)C2`, the 50% cytotoxic concentration (CC50) in series [1] is above 200 µM. In series [2], the pEC50 was 4.69. In series [3], the selectivity ratio is above 9.8.

The molecule `COc1cc2c(cc1O)C[C@@H](C)[C@@H](C)[C@@H]2c1ccc(OC)c(OC)c1` returned a cytotoxic concentration (CC50) in series [1] of 30 µM. Also, the pEC50 in series [2] is 5.35. Moreover, the selectivity ratio in series [3] was 6.7.

Take `COc1ccc([C@H]2O[C@@H](c3ccc(OC)c(OC)c3)[C@H](C)[C@@H]2C)cc1OC` [GALGRAVIN]: the 50% cytotoxic concentration (CC50) in series [1] is 43.4 µM. Further, the negative-log EC50 (pEC50) in series [2] is 5.11. In series [3], the selectivity ratio is 5.6.

Turning to `C/C=C(/C)C(=O)O[C@H]1c2cc(OC)c(OC)c(OC)c2-c2c(cc3c(c2OC)OCO3)[C@H](OC(C)=O)[C@H](C)[C@@H]1C` [INTERIOTHERIN C], the half-maximal cytotoxic concentration (CC50) in series [1] was above 200 µM. In series [2], the pEC50 was 5.00. Also, the selectivity ratio in series [3] was above 20.2.

`COc1cc2c(c(OC)c1OC)-c1c(cc3c(c1OC)OCO3)[C@H](OC(C)=O)[C@H](C)[C@H](C)C2` [KADSURIN] came in with a CC50 in series [1] above 200 µM. Further, in series [2], the pEC50 was 4.10. Moreover, the selectivity ratio in series [3] was above 2.5.

Consider `COc1cc(C[C@@H](C)[C@@H](C)Cc2ccc(O)c(OC)c2)ccc1O` [MESODIHYDROGUAIARETIC ACID], for which the 50% cytotoxic concentration (CC50) in series [1] was 24.9 µM. Further, the pEC50 in series [2] is 5.40. In series [3], the selectivity ratio was 6.2.

With `C/C=C(\C)C(=O)Oc1c(OC)c(OC)cc2c1-c1c(cc(OC)c(OC)c1OC)[C@H](O)[C@H](C)[C@H](C)C2` [METHYL SCHISANTHERIN F], in series [1], the cytotoxic concentration (CC50) was above 200 µM. In addition, in series [2], the pEC50 is 4.80. In series [3], the selectivity ratio is above 12.7.

`COc1ccc(C[C@@H](C)[C@@H](C)Cc2ccc(OC)c(OC)c2)cc1OC` [TERAMEPROCOL] came in with a 50% cytotoxic concentration (CC50) in series [1] of 28.8 µM. Also, the pEC50 in series [2] was 4.83. Moreover, the selectivity ratio in series [3] came to 2.

`CC[C@H](C)C(=O)Oc1c(OC)c(OC)cc2c1-c1c(cc(OC)c(OC)c1OC)[C@H](O)[C@H](C)[C@H](C)C2` [TIEGUSANIN A] gave a CC50 in series [1] above 200 µM. In series [2], the negative logarithm of the EC50 (pEC50) was 4.53. For the same molecule, the selectivity ratio in series [3] is above 6.7.

Regarding `COc1cc2c(c(OC)c1OC)-c1c(cc(OC)c(OC)c1OC(=O)c1ccccc1)[C@H](O)[C@H](C)[C@H](C)C2` [TIEGUSANIN C], in series [1], the CC50 is above 200 µM. Besides, in series [2], the pEC50 was 4.73. Also, in series [3], the selectivity ratio was above 10.8.

As for `COc1c(O)cc2c(c1OC)-c1c(cc3c(c1OC)OCO3)C[C@@H](C)[C@@H](C)[C@H]2OC(=O)/C=C/c1ccccc1` [TIEGUSANIN L], in series [1], it took 74.1 µM to reach half-maximal cytotoxicity (CC50). In addition, the pEC50 in series [2] is 5.14. In addition, the selectivity ratio in series [3] is 10.2.

In the case of `COc1ccc(CC(C)C(C)Cc2cc(OC)c(OC)c(OC)c2)cc1OC` (stereo not drawn) [TIEGUSANIN N], half-maximal cytotoxicity in series [1] (CC50) was put at 24.5 µM. The negative-log EC50 (pEC50) in series [2] is 5.03. Besides, the selectivity ratio in series [3] was 2.6.

In turn, `Cc1cn([C@H]2C[C@H](N=[N+]=[N-])[C@@H](CO)O2)c(=O)[nH]c1=O` [ZIDOVUDINE] displayed a half-maximal cytotoxic concentration (CC50) in series [1] above 1000 µM. For the same molecule, in series [2], the pEC50 is 8.71. For the same molecule, in series [3], the selectivity ratio is above 500000.
